Here are results for 6 compounds from ChEMBL document CHEMBL1124262, “Cardiotonic agents. Synthesis and inotropic activity of a series of isoquinolin-3-ol derivatives” (J Med Chem, 1988).

The test system of test [1] is Canis familiaris. In words: Percent change in left ventricular pressure (dP/dtmax) in anesthetized dog after iv administration at 8.75 mg/kg. Type of test: functional, Canis lupus familiaris, Heart left ventricle. A digest of the protocol:
(§1)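 Anesthetized open-chest dogs, one drug per animal. Compound is in DMF diluted to 10% in saline, or given as the HCl salt in saline. It is infused into the femoral vein by pump at 0.58-2.2 mL/min in 3-4 stepwise cumulative doses, each over 5 min after the prior peak. Readings are CF by right-ventricle strain gauge, dP/dtmax by Millar LV catheter, HR by cardiotachometer and MAP from femoral artery, as % change from predrug control.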

Test [2] has as its system Canis familiaris. In words: Percent increase in contractile force (CF) in anesthetized open-chest dogs iv administration of 8.75 mg/kg. The format is functional, Canis lupus familiaris. In outline: (§2)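 Anesthetized open-chest dogs. After a right thoracotomy, contractile force was recorded by a Walton Brodie strain gauge sutured to the right ventricle at 100 g baseline tension. Compound was given iv by infusion pump into a femoral vein, one drug per animal, in three to four stepwise increasing doses. Each dose ran over 5 min, starting once the previous dose's effect peaked. Values are % increase over predrug control vs cumulative mg/kg dose.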

Test [3] has as its system Canis familiaris. In words: Percent change in heart rate (HR) in anesthetized open chest dogs after a iv dose of 8.75 mg/kg. The format is functional, Canis lupus familiaris. A digest of the protocol:
as §1

Test [4] has as its system Canis familiaris. In words: Percent change in mean arterial blood pressure (MAP) in anesthetized open chest dogs iv administration at 8.75 mg/kg. The format is functional, Canis lupus familiaris. In outline: as §1
Test [5] concerns Canis familiaris. In words: Percent increase in contractile force (CF) in anesthetized open-chest dogs iv administration of 1.75 mg/kg. The format is functional, Canis lupus familiaris. In outline: as §2
Test [6] has as its system Canis familiaris. In words: Percent change in left ventricular pressure (dP/dtmax) in anesthetized dog after iv administration at 1.75 mg/kg. The format is functional, Canis lupus familiaris, Heart left ventricle. A digest of the protocol: as §1
Test [7] deals with Canis familiaris. In words: Percent change in heart rate (HR) in anesthetized open chest dogs after a iv dose of 1.75 mg/kg. The format is functional, Canis lupus familiaris. In outline:
as §1

In test [8] the test system is Canis familiaris. In words: Percent change in mean arterial blood pressure (MAP) in anesthetized open chest dogs iv administration at 1.75 mg/kg. Type of test: functional, Canis lupus familiaris. A digest of the protocol:
as §1

Test [9] deals with Canis familiaris. In words: Percent change in left ventricular pressure (dP/dtmax) in anesthetized dog after iv administration at 3.75 mg/kg. The format is functional, Canis lupus familiaris, Heart left ventricle. A digest of the protocol:
as §1

For test [10], the system named is Canis familiaris. In words: Percent change in heart rate (HR) in anesthetized open chest dogs after a iv dose of 3.75 mg/kg. Type of test: functional, Canis lupus familiaris. A digest of the protocol: as §1
For test [11], the system named is Canis familiaris. In words: Percent increase in contractile force (CF) in anesthetized open-chest dogs iv administration of 3.75 mg/kg. The format is functional, Canis lupus familiaris. A digest of the protocol:
as §2

Test [12] concerns Canis familiaris. In words: Percent change in mean arterial blood pressure (MAP) in anesthetized open chest dogs iv administration at 3.75 mg/kg. Type of test: functional, Canis lupus familiaris. A digest of the protocol: as §1
In test [13] the test system is Canis familiaris. In words: Percent change in mean arterial blood pressure (MAP) in anesthetized open chest dogs iv administration at 0.375 mg/kg. The format is functional, Canis lupus familiaris. A digest of the protocol: as §1
Test [14] has as its system Canis familiaris. In words: Percent change in heart rate (HR) in anesthetized open chest dogs after a iv dose of 0.375 mg/kg. The format is functional, Canis lupus familiaris. In outline:
as §1

Test [15] deals with Canis familiaris. In words: Percent increase in contractile force (CF) in anesthetized open-chest dogs iv administration of 0.375 mg/kg. Type of test: functional, Canis lupus familiaris. In outline:
as §2

The subject of test [16] is Canis familiaris. In words: Percent change in left ventricular pressure (dP/dtmax) in anesthetized dog after iv administration at 0.375 mg/kg. The format is functional, Canis lupus familiaris, Heart left ventricle. In outline:
as §1

Test [17] relates to Canis familiaris. In words: Percent change in mean arterial blood pressure (MAP) in anesthetized open chest dogs iv administration at 1 mg/kg. Type of test: functional, Canis lupus familiaris. A digest of the protocol:
as §1

Test [18] addresses Phosphodiesterase 3 (Homo sapiens, UniProt Q14432+Q13370). In words: Inhibition of phosphodiesterase fraction III in anesthetized open chest dogs. Conditions: target entry is the homologue from another species. The format is functional, Canis lupus familiaris. A digest of the protocol: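 Enzyme is dog heart PDE-III, the third DEAE-cellulose fraction eluted at 800 mM sodium acetate. Compounds are tested at 0.01–1000 μM with 0.25 μM cAMP containing [³H]cAMP, in 0.05 M Tris-HCl pH 7.4 with 5 mM MgCl2. The reaction is stopped by heat, then snake venom converts product to adenosine. [³H]adenosine is counted by scintillation after Dowex separation. IC50 comes from ≥2 determinations, each in duplicate.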

Test [19] relates to Canis familiaris. In words: (§3) Percent change in mean arterial blood pressure (MAP) in anesthetized open chest dogs iv administration at 0.1 mg/kg. Type of test: functional, Canis lupus familiaris. In outline:
as §1

Test [20] deals with Canis familiaris. In words: (§4) Percent change in heart rate (HR) in anesthetized open chest dogs after a iv dose of 0.1 mg/kg. The format is functional, Canis lupus familiaris. In outline:
as §1

Test [21] relates to Canis familiaris. In words: Percent change in heart rate (HR) in anesthetized open chest dogs after a iv dose of 1 mg/kg. The format is functional, Canis lupus familiaris. A digest of the protocol:
as §1

Test [22] deals with Canis familiaris. In words: Percent increase in contractile force (CF) in anesthetized open-chest dogs iv administration of 0.1 mg/kg. The format is functional, Canis lupus familiaris. A digest of the protocol: as §1
Test [23] relates to Canis familiaris. In words: 50% increase in contractile force in one to three anesthetized dogs administered intravenously. The format is functional. Conditions: Canis lupus familiaris, iv. A digest of the protocol:
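Anesthetized dogs (one to three). Compound is infused iv in three to four stepwise increasing doses, each over 5 min once the previous effect has peaked. Contractile force is recorded with a Walton Brodie strain gauge on the right ventricle. The dose (μg/kg) giving a 50% rise over control CF is read from the dose-response curve, graphically (n < 3) or by linear regression (n ≥ 3).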

Test [24] concerns Canis familiaris. In words: Percent change in left ventricular pressure (dP/dtmax) in anesthetized dog after iv administration at 0.1 mg/kg. Type of test: functional, Canis lupus familiaris, Heart left ventricle. A digest of the protocol: as §1
The subject of test [25] is Canis familiaris. In words: Percent increase in left ventricular pressure (dP/dtmax) of anesthetized dog after id administration at 1 mg/kg. Conditions: route intraduodenal. Type of test: functional, Canis lupus familiaris, Heart left ventricle. A digest of the protocol: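 Anesthetized open-chest dogs. Left ventricular pressure was measured by Millar catheter and dP/dtmax derived. Compound was given as a 10-mL bolus into the duodenum through a catheter placed 2 cm distal to the pylorus via flank incision. Dissolved in DMF diluted to 10% in saline, or as HCl salt in saline. Response is % change over predrug control, monitored continuously.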

Test [26] relates to Canis familiaris. In words: Percent increase in contractile force (CF) in anesthetized open-chest dogs id administration of 1 mg/kg. To be noted: route intraduodenal. Type of test: functional, Canis lupus familiaris. A digest of the protocol:
(§5)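 Anesthetized open-chest dogs. A 10-mL bolus is injected into the duodenum through a catheter placed 2 cm distal to the pylorus. Contractile force is measured with a Walton Brodie strain gauge sutured to the right ventricle, at a baseline tension of 100 g, and monitored continuously. Results are given as % increase from predrug control against cumulative dose.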

In test [27] the test system is Canis familiaris. In words: Percent increase in contractile force (CF) in anesthetized open-chest dogs id administration of 0.100 mg/kg. The format is functional, Canis lupus familiaris. Conditions: dose 0.1 mg/kg; route intraduodenal. A digest of the protocol: as §5
Test [28] has as its system Canis familiaris. Described as §3. The format is functional, Canis lupus familiaris. In outline: as §1
The source holds these as a separate data set.

Test [29] deals with Canis familiaris. In words: Percent increase in contractile force (CF) in anesthetized open-chest dogs iv administration of 0.100 mg/kg. The format is functional, Canis lupus familiaris. To be noted: dose 0.1 mg/kg. A digest of the protocol:
as §1

Test [30] concerns Canis familiaris. The test is described as §4. Type of test: functional, Canis lupus familiaris. A digest of the protocol:
as §1
This is another data set of the same source.

In the case of `COc1ccc2cc(O)ncc2c1OC`, the Increase in [1] is 34%; in [2] it was 60%. Further, the figures for the Change in test [3] and in test [4] were 13% and -7%, respectively.
Regarding `COc1cc2cc(O)nc(C)c2cc1OC`, the Increase in [5] was 100%; in test [6], 55%. The values for the Change in test [7] and in [8] were 25% and -32%, respectively.
For the compound `Cc1nc(O)cc2cc3c(cc12)OCO3`, the Increase in test [9] came to 32%; in test [11], 82%. The figures for the Change in test [10] and in test [12] were 13% and -10%, respectively.
With `COc1cc2c(C)nc(OC(C)=O)c(Br)c2cc1OC`, the figures for the Change in test [13] and in test [14] were -33% and 15%, respectively. Further, the Increase came to 117% in [15] and 60% in [16].
A word on the IC50: it is the midpoint of a concentration-inhibition curve. In general, ED50 refers to the dose at which the effect has come halfway, by size or by number of responders. Low values mean greater potency, high ones weaker potency. Turning to `COc1cc2c(C)nc(O)c(C)c2cc1OC`, the Change in test [17] is given as -6%; in test [19], -4%; in test [20] it was 15%; in test [21], 8%. For the same compound, the IC50 in test [18] came to 10 µM. Also, the Increase in test [22] worked out at 80%; in test [24], 48%; in test [25] it was 30%; in [26], 64%. The compound also showed an ED50 in test [23] of 0.04 mg/kg.
With `Cc1[nH]c(=O)c(C#N)cc1-c1ccncc1` [MILRINONE], the Change in test [19] is given as -3%; in test [28] it was -13%; in test [20], 15%; in test [30] it was 14%. The Increase in test [27] is recorded as 85%; in test [29] it was 105%; in test [24], 76%; in test [25], 36%.
